Calls of active or inactive are those of the source. The rule behind the calls is not given here.
Key:
[1] = biological target: Proto-oncogene tyrosine-protein kinase Src (Homo sapiens, UniProt P12931); assay: Binding affinity to human SRC (L240 to L536 residues) expressed in bacterial expression system by KINOMEscan assay
[2] = test system: SW-620; assay: Effect on total mTOR expression in human SW620 cells up to 75 uM after 48 hrs by Western blot analysis; type: ADME, cell-based; conditions: sw-620, 48 h
Summary of the method: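 HT29 or SW620 cells were treated at 0, 25, 50 and 75 μM for 48 h and lysed in RIPA with protease and phosphatase inhibitors. Protein was quantified by BCA. 50 μg lysate was run on 8–15% SDS-PAGE and transferred to PVDF. Blocking was 5% BSA/TBST for 2 h; primary antibodies were applied overnight at 4 °C, then HRP secondary 1 h at room temperature.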

[3] = biological target: Non-receptor tyrosine-protein kinase TYK2 (Homo sapiens, UniProt P29597); assay: Inhibition of human TYK2 JH1 catalytic domain (V877 to C1187 residues) expressed in mammalian expression system assessed as residual activity at 5 uM by KINOMEscan assay relative to control
[4] = biological target: Tyrosine-protein kinase JAK2 (Homo sapiens, UniProt O60674); assay: Inhibition of human JAK2 JH1 catalytic domain (A829 to G1132 residues) expressed in mammalian expression system assessed as residual activity at 5 uM by KINOMEscan assay relative to control
[5] = test system: HT-29; assay: Induction of apoptosis in human HT-29 cells assessed as necrotic cells at 75 uM after 48 hrs by Annexin-V-FITC/propidium iodide staining based flow cytometry (reference value: 1.6%); type: functional
[6] = species on record: Homo sapiens; assay: Inhibition of PI3K in human SW620 cells assessed as reduction in AKT phosphorylation at T308 residue up to 75 uM after 48 hrs by Western blot analysis; type: cell-based
[7] = test system: SW-620; assay: Induction of apoptosis in human SW620 cells assessed as necrotic cells at 75 uM after 48 hrs by Annexin-V-FITC/propidium iodide staining based flow cytometry (reference value: 0.9%); type: functional
[8] = biological target: Serine/threonine-protein kinase 32C (Homo sapiens, UniProt Q86UX6); assay: Binding affinity to human YANK3 (M68 to G486 residues) expressed in bacterial expression system by KINOMEscan assay
[9] = test system: HT-29; assay: Cell cycle arrest in human HT-29 cells assessed as accumulation at S-phase at 25 uM after 48 hrs by propidium iodide staining based flow cytometry (reference value: 37.82%); type: functional
[10] = biological target: Serine/threonine-protein kinase B-raf (Homo sapiens, UniProt P15056); assay: Binding affinity to human BRAF (S429 to E741 residues) expressed in mammalian expression system by KINOMEscan assay
[11] = biological target: Receptor tyrosine-protein kinase erbB-4 (Homo sapiens, UniProt Q15303); assay: Binding affinity to human ERBB4 (L690 to K994 residues) expressed in bacterial expression system by KINOMEscan assay
[12] = biological target: Serine/threonine-protein kinase PLK3 (Homo sapiens, UniProt Q9H4B4); assay: Binding affinity to partial length human PLK3 (A42 to L334 residues) expressed in mammalian expression system by KINOMEscan assay
[13] = Growth inhibition of human FHC cells after 48 hrs by MTT assay; type: cell-based
[14] = biological target: Cyclin-dependent kinase 16 (Homo sapiens, UniProt Q00536); assay: Inhibition of human PCTK1 (G160 to A474 residues) expressed in mammalian expression system assessed as residual activity at 5 uM by KINOMEscan assay relative to control
[15] = biological target: Mitogen-activated protein kinase 11 (Homo sapiens, UniProt Q15759); assay: Inhibition of full length human p38beta (M1 to Q364 residues) expressed in bacterial expression system assessed as residual activity at 5 uM by KINOMEscan assay relative to control
[16] = test system: SW-620; assay: Induction of apoptosis in human SW620 cells assessed as late apoptotic cells at 75 uM after 48 hrs by Annexin-V-FITC/propidium iodide staining based flow cytometry (reference value: 1.2%); type: functional
[17] = biological target: Mitogen-activated protein kinase 14 (Homo sapiens, UniProt Q16539); assay: Binding affinity to full length human p38alpha (M1 to S360 residues) expressed in bacterial expression system by KINOMEscan assay
[18] = test system: HT-29; assay: Cell cycle arrest in human HT-29 cells assessed as accumulation at G1-phase at 25 uM after 48 hrs by propidium iodide staining based flow cytometry (reference value: 41.86%); type: functional
[19] = biological target: Tyrosine-protein kinase BTK (Homo sapiens, UniProt Q06187); assay: Inhibition of full length human BTK (M1 to S659 residues) expressed in mammalian expression system assessed as residual activity at 5 uM by KINOMEscan assay relative to control
[20] = test system: SW-620; assay: Cell cycle arrest in human SW620 cells assessed as accumulation at G2-phase at 50 uM after 48 hrs by propidium iodide staining based flow cytometry (reference value: 14.08%); type: functional
[21] = biological target: Testis-specific serine/threonine-protein kinase 1 (Homo sapiens, UniProt Q9BXA7); assay: Binding affinity to full length human TSSK1B (M1 to Q367 residues) expressed in bacterial expression system by KINOMEscan assay
[22] = biological target: Cyclin-dependent kinase 2 (Homo sapiens, UniProt P24941); assay: Binding affinity to full length human CDK2 (M1 to L298 residues) expressed in bacterial expression system by KINOMEscan assay
[23] = biological target: T1, Serine/threonine-protein kinase PAK 1 (Homo sapiens, UniProt Q13153); assay: Inhibition of human PAK1 (S149 to H545 residues) expressed in bacterial expression system assessed as residual activity at 5 uM by KINOMEscan assay relative to control
[24] = biological target: Serine/threonine-protein kinase pim-1 (Homo sapiens, UniProt P11309); assay: Binding affinity to human PIM1 (A15 to K313 residues) expressed in bacterial expression system by KINOMEscan assay
[25] = test system: SW-620; assay: Induction of apoptosis in human SW620 cells assessed as late apoptotic cells at 50 uM after 48 hrs by Annexin-V-FITC/propidium iodide staining based flow cytometry (reference value: 1.2%); type: functional
[26] = biological target: T1, Serine/threonine-protein kinase PAK 1; assay: Binding affinity to human PAK1 (S149 to H545 residues) expressed in bacterial expression system by KINOMEscan assay
[27] = test system: HT-29; assay: Induction of apoptosis in human HT-29 cells assessed as increase in apoptotic bodies after 48 hrs by Hoechst 33342 staining based fluorescence microscopic analysis; type: functional, cell-based
Summary of the method: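 HT29 cells in 24-well plates were treated at 0, 25, 50 or 75 μM for 48 h and fixed 20 min in 4% paraformaldehyde. After Hoechst 33342 staining for 15 min at 37 °C, apoptotic bodies and chromatin condensation were scored by fluorescence microscopy.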

[28] = biological target: Mitogen-activated protein kinase 3 (Homo sapiens, UniProt P27361); assay: Binding affinity to full length human ERK1 (M1 to P379 residues) expressed in bacterial expression system by KINOMEscan assay
[29] = biological target: Cyclin-dependent kinase 3 (Homo sapiens, UniProt Q00526); assay: Inhibition of full length human CDK3 (M1 to H305 residues) expressed in bacterial expression system assessed as residual activity at 5 uM by KINOMEscan assay relative to control

With `CC(C)CN(C(=O)c1cccnc1)c1c2ccccc2c(=O)n2c1[nH]c1ccccc12` the Kd [1] was no less than 5 µM, the Activity [2] was “Non-Toxic” and the Activity [3] was 73%. The Activity [4] was 88%, the Activity [5] was 18.8% and the inhibition [6] was “Active”. It also gave an Activity [7] of 3.5%, a Kd [8] of no less than 5 µM and an Activity [9] of 37.2%. It also gave a Kd [10] of no less than 5 µM, a Kd [11] of no less than 5 µM and a Kd [12] of no less than 5 µM. For the same molecule, the GI50 at 48 h [13] was greater than 200 µM, the Activity [14] was 95% and the Activity [15] was 100%. It also gave an Activity [16] of 19.6%, a Kd [17] of no less than 5 µM and an Activity [18] of 42.5%. It also gave an Activity [19] of 74%, an Activity [20] of 21.52% and a Kd [21] of no less than 5 µM. For the same molecule, the Kd [22] was no less than 5 µM, the Activity [23] was 100% and the Kd [24] was no less than 5 µM. For the same molecule, the Activity [25] was 12.1%, the Kd [26] was no less than 5 µM and the Activity [27] was “Dose-dependent effect”. For the same molecule, the Kd [28] was no less than 5 µM and the Activity [29] was 95%.

— ChEMBL document CHEMBL4229410, “Facile construction of fused benzimidazole-isoquinolinones that induce cell-cycle arrest and apoptosis in colorectal cancer cells” (Bioorg Med Chem, 2018)
